Assay results reported in ChEMBL document CHEMBL1240374, “Selection of mutations to detect multidrug-resistant Mycobacterium tuberculosis strains in Shanghai, China” (2010).

How the values were obtained:
Type in all cases: functional
[1] = tested on: Mycobacterium tuberculosis; experiment: Antibacterial activity against drug resistant Mycobacterium tuberculosis containing phenotypic ahpC-15 mutation assessed as cumulative microbial sensitivity by phenotypic drug susceptibility testing
Procedure, shortened: (§1)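 Phenotypic DST on clinical M. tuberculosis isolates by the egg-based Löwenstein-Jensen proportion method. Species was confirmed by biochemical tests and PCR. Mutations were found by sequencing. Each mutation is reported as a number and as a percentage of the isolates screened.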

[2] = tested on: Mycobacterium tuberculosis; experiment: Antibacterial activity against drug resistant Mycobacterium tuberculosis containing phenotypic katG299 mutation assessed as cumulative microbial sensitivity by phenotypic drug susceptibility testing; procedure, shortened: as §1
[3] = tested on: Mycobacterium tuberculosis; experiment: Antibacterial activity against drug resistant Mycobacterium tuberculosis containing phenotypic ahpC-9 mutation assessed as cumulative microbial sensitivity by phenotypic drug susceptibility testing; procedure, shortened: as §1
[4] = tested on: Mycobacterium tuberculosis; experiment: Antibacterial activity against Mycobacterium tuberculosis containing phenotypic embB306 mutation assessed as microbial sensitivity by phenotypic drug susceptibility testing; procedure, shortened: as §1
[5] = tested on: Mycobacterium tuberculosis; experiment: Antibacterial activity against drug resistant Mycobacterium tuberculosis containing phenotypic ahpC-12 mutation assessed as cumulative microbial sensitivity by phenotypic drug susceptibility testing; procedure, shortened: as §1
[6] = tested on: Mycobacterium tuberculosis; experiment: Antibacterial activity against drug resistant Mycobacterium tuberculosis containing phenotypic katG295 mutation assessed as cumulative microbial sensitivity by phenotypic drug susceptibility testing; procedure, shortened: as §1
[7] = tested on: Mycobacterium tuberculosis; experiment: Antibacterial activity against drug resistant Mycobacterium tuberculosis containing phenotypic ahpC-39 mutation assessed as cumulative microbial sensitivity by phenotypic drug susceptibility testing; procedure, shortened: as §1
[8] = tested on: Mycobacterium tuberculosis; experiment: Antibacterial activity against Mycobacterium tuberculosis containing phenotypic rpoB513,katG315,inhA-15,ahpC-10,ahpC-6 mutation assessed as microbial sensitivity by phenotypic drug susceptibility testing; procedure, shortened: as §1
[9] = tested on: Mycobacterium tuberculosis; experiment: Antibacterial activity against drug resistant Mycobacterium tuberculosis containing phenotypic inhA-15 mutation assessed as cumulative microbial sensitivity by phenotypic drug susceptibility testing; procedure, shortened: as §1
[10] = tested on: Mycobacterium tuberculosis; experiment: Antibacterial activity against drug resistant Mycobacterium tuberculosis containing phenotypic ahpC-10 mutation assessed as cumulative microbial sensitivity by phenotypic drug susceptibility testing; procedure, shortened: as §1
[11] = tested on: Mycobacterium tuberculosis; experiment: Antibacterial activity against drug resistant Mycobacterium tuberculosis containing phenotypic katG322 mutation assessed as cumulative microbial sensitivity by phenotypic drug susceptibility testing; procedure, shortened: as §1
[12] = tested on: Mycobacterium tuberculosis; experiment: Antibacterial activity against drug resistant Mycobacterium tuberculosis containing phenotypic katG315 mutation assessed as cumulative microbial sensitivity by phenotypic drug susceptibility testing; procedure, shortened: as §1
[13] = tested on: Mycobacterium tuberculosis; experiment: Antibacterial activity against drug resistant Mycobacterium tuberculosis containing phenotypic ahpC-32 mutation assessed as cumulative microbial sensitivity by phenotypic drug susceptibility testing; procedure, shortened: as §1
[14] = tested on: Mycobacterium tuberculosis; experiment: Antibacterial activity against drug resistant Mycobacterium tuberculosis containing phenotypic ahpC-6 mutation assessed as cumulative microbial sensitivity by phenotypic drug susceptibility testing; procedure, shortened: as §1
[15] = tested on: Mycobacterium tuberculosis; experiment: Antibacterial activity against drug resistant Mycobacterium tuberculosis containing phenotypic inhA-8 mutation assessed as cumulative microbial sensitivity by phenotypic drug susceptibility testing; procedure, shortened: as §1
[16] = tested on: Mycobacterium tuberculosis; experiment: Antibacterial activity against drug resistant Mycobacterium tuberculosis containing phenotypic inhA25 mutation assessed as cumulative microbial sensitivity by phenotypic drug susceptibility testing; procedure, shortened: as §1
[17] = tested on: Mycobacterium tuberculosis; experiment: Antibacterial activity against drug resistant Mycobacterium tuberculosis containing phenotypic rpoB513 mutation assessed as cumulative microbial sensitivity by phenotypic drug susceptibility testing; procedure, shortened: as §1
[18] = tested on: Mycobacterium tuberculosis; experiment: Antibacterial activity against drug resistant Mycobacterium tuberculosis containing phenotypic rpoB526 mutation assessed as cumulative microbial sensitivity by phenotypic drug susceptibility testing; procedure, shortened: as §1
[19] = tested on: Mycobacterium tuberculosis; experiment: Antibacterial activity against drug resistant Mycobacterium tuberculosis containing phenotypic rpoB533 mutation assessed as cumulative microbial sensitivity by phenotypic drug susceptibility testing; procedure, shortened: as §1
[20] = tested on: Mycobacterium tuberculosis; experiment: Antibacterial activity against drug resistant Mycobacterium tuberculosis containing phenotypic rpoB516 mutation assessed as cumulative microbial sensitivity by phenotypic drug susceptibility testing; procedure, shortened: as §1
[21] = tested on: Mycobacterium tuberculosis; experiment: Antibacterial activity against drug resistant Mycobacterium tuberculosis containing phenotypic rpoB531 mutation assessed as cumulative microbial sensitivity by phenotypic drug susceptibility testing; procedure, shortened: as §1
[22] = tested on: Mycobacterium tuberculosis; experiment: Antibacterial activity against drug resistant Mycobacterium tuberculosis containing phenotypic rpoB515 mutation assessed as cumulative microbial sensitivity by phenotypic drug susceptibility testing; procedure, shortened: as §1
[23] = tested on: Mycobacterium tuberculosis; experiment: Antibacterial activity against drug resistant Mycobacterium tuberculosis containing phenotypic rpoB519 mutation assessed as cumulative microbial sensitivity by phenotypic drug susceptibility testing; procedure, shortened: as §1
[24] = tested on: Mycobacterium tuberculosis; experiment: Antibacterial activity against drug resistant Mycobacterium tuberculosis containing phenotypic rpoB522 mutation assessed as cumulative microbial sensitivity by phenotypic drug susceptibility testing; procedure, shortened: as §1
[25] = tested on: Mycobacterium tuberculosis; experiment: Antibacterial activity against drug resistant Mycobacterium tuberculosis containing phenotypic rpoB511 mutation assessed as cumulative microbial sensitivity by phenotypic drug susceptibility testing; procedure, shortened: as §1
[26] = tested on: Mycobacterium tuberculosis; experiment: Antibacterial activity against drug resistant Mycobacterium tuberculosis containing phenotypic rpoB518 mutation assessed as cumulative microbial sensitivity by phenotypic drug susceptibility testing; procedure, shortened: as §1
[27] = tested on: Mycobacterium tuberculosis; experiment: Antibacterial activity against drug resistant Mycobacterium tuberculosis containing phenotypic rpoB534 mutation assessed as cumulative microbial sensitivity by phenotypic drug susceptibility testing; procedure, shortened: as §1
[28] = tested on: Mycobacterium tuberculosis; experiment: Antibacterial activity against Mycobacterium tuberculosis containing phenotypic rpoB531,rpoB526,rpo533 mutation assessed as microbial sensitivity by phenotypic drug susceptibility testing; procedure, shortened: as §1
[29] = tested on: Mycobacterium tuberculosis; experiment: Antibacterial activity against drug resistant Mycobacterium tuberculosis containing phenotypic rpoB529 mutation assessed as cumulative microbial sensitivity by phenotypic drug susceptibility testing; procedure, shortened: as §1

## NNC(=O)c1ccncc1 [ISONIAZID]
[1]
  Activity: 88.4%
[2]
  Activity: 88.8%
[3]
  Activity: 87.6%
[4]
  Activity: 89.3%
[5]
  Activity: 85.5%
[6]
  Activity: 88.8%
[7]
  Activity: 86.4%
[8]
  Activity: 85.5%
[9]
  Activity: 78.5%
[10]
  Activity: 80.6%
[11]
  Activity: 89.3%
[12]
  Activity: 72.7%
[13]
  Activity: 88%
[14]
  Activity: 83.1%
[15]
  Activity: 86.4%
[16]
  Activity: 87.6%

## CO[C@H]1/C=C/O[C@@]2(C)Oc3c(C)c(O)c4c(O)c(c(/C=N/N5CCN(C)CC5)c(O)c4c3C2=O)NC(=O)/C(C)=C\C=C\[C@H](C)[C@H](O)[C@@H](C)[C@@H](O)[C@@H](C)[C@H](OC(C)=O)[C@@H]1C [RIFAMPIN]
[4]
  Activity: 93.8%
[17]
  Activity: 93.8%
[18]
  Activity: 79.8%
[19]
  Activity: 90.9%
[20]
  Activity: 87.2%
[21]
  Activity: 61.2%
[22]
  Activity: 95.9%
[23]
  Activity: 96.3%
[24]
  Activity: 95.9%
[25]
  Activity: 94.2%
[26]
  Activity: 95.9%
[27]
  Activity: 95.9%
[28]
  Activity: 93.8%
[29]
  Activity: 95.9%
